# NR3A LBD binder – binders of NR3A ligand-binding domain, primary screen, biophysical, differential scanning fluorimetry, uHTS. Tm shift relative to glycine control, % at 25 µM. NR3A LBD differential scanning fluorimetry, Tm shift; 0% = protein alone, 100% = glycine-bound protein. hit rate 2.5% among 340,000;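 active means melting temperature shift of at least 10% of the positive control shift, at one fixed dose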
# PREPL inh – PREPL enzyme inhibitors, primary screen, biochemical, fluorescence polarization; AID 2751, 2010; inhibition, % at 5.96 µM; hit rate 0.68% among 320,000; recombinant PREPL, fluorescence polarization activity-based probe; Prolyl endopeptidase-like (Homo sapiens), Q4J6C6; in the data active means inhibition above about 43%;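 further: 0% = enzyme with DMSO and 100% = wells lacking enzyme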
# Target sequence (Q4J6C6 whole entry, looked up): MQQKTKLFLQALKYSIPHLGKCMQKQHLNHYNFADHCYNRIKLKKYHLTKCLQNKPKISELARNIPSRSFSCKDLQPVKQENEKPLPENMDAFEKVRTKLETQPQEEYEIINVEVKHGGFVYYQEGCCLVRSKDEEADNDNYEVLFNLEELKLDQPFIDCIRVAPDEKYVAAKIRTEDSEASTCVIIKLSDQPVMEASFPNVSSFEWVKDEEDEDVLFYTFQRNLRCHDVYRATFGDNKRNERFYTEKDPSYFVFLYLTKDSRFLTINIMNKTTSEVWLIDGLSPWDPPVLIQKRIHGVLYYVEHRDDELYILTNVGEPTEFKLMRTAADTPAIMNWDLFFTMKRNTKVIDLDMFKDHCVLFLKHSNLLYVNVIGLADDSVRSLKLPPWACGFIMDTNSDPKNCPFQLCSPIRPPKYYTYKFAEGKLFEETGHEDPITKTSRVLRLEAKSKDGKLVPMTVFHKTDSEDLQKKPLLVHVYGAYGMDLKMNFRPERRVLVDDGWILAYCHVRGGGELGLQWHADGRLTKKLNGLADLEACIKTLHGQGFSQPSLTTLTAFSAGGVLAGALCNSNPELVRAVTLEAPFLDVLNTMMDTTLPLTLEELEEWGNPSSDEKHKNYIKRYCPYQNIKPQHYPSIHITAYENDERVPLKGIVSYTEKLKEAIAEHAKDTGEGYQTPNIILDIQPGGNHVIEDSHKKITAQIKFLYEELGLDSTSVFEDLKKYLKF
# CHOP inh – inhibitors of CHOP promoter induction, primary screen, cell-based, unfolded protein response, luciferase reporter; hit rate 3.8% among 220,000; AID 2732, 2010; inhibition, % at 10 µM; CHO-K1 CHOP-promoter luciferase, tunicamycin-induced, 15-18 h;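 active means compounds that reduced the stress-induced luciferase reporter signal by more than about 70% of percent inhibition, limit read from the data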;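 further: 0% = tunicamycin plus vehicle and 100% = wells without tunicamycin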
# T cruzi inh – inhibitors of intracellular T. cruzi growth, primary screen, luminescence, NIH3T3 host cells | T. cruzi beta-gal in NIH3T3, 90 h | inhibition, % (no concentration beside the values) | hit rate 1.4% among 300,000;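 active means mean inhibition across valid replicates above about 55%, limit read from the data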;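 further: signal also drops with host cell toxicity which is not excluded here; 0% = plate median of DMSO wells and 100% = zero luminescence signal; higher percent means less beta-gal luminescence so fewer parasites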
#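 Test system: β-gal T. cruzi (Tulahuen C4) inside NIH/3T3 cells / Quantity: 5,000 cells/well / Measured by: luminescence from GalScreen with 0.05% NP40, read after 60 min / Medium: DMEM plus 2% FBS / Measure: parasite load inhibition, % / Reagent: Tulahuen C4 trypomastigotes, 5000/well / Schedule: co-culture of at least 90 h after 3 h attachment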
# CSC inhib – cancer stem cell viability inhibitors, primary screen, luminescence; AID 2717, 2010; inhibition, % at 7.5 µM; cancer stem cell-like cells viability; hit rate 1.1% among 300,000; in the data active means inhibition above about 75%; tested in HMLE shEcad cells
# Beta cell apopt – inhibitors of cytokine-induced beta cell apoptosis, primary screen, luminescence | INS-1E cytokine-induced death, ATP luminescence, 48 h; percent of positive-control rescue, neutral wells zero | protection from apoptosis, % (no concentration beside the values) | hit rate 0.8% among 300,000;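 active means Every replicate reaches about 75%, or at least half do and their mean reaches it too, limit read from the data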;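 further: 0% = cytokine-treated negative control wells and 100% = positive control rescue; higher means more ATP so stronger rescue from cytokine killing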
# The depositor's hits bear a star; / = not tested or not shown. Shown are actives, neighbours in structure and some others; about 6.7% of the full set was active somewhere.
SMILES,NR3A LBD binder,PREPL inh,CHOP inh,T cruzi inh,CSC inhib,Beta cell apopt
CCOCCCNC(=O)c1ccc(-n2c(=S)[nH]c3ccccc3c2=O)cc1,0,-7,18,-14,-2,-3
CCOC(=O)C[C@H]1c2ccccc2S(=O)(=O)N1Cc1ccc(Cl)cc1,13*,-7,/,-7,-9,1
COc1cc2c(cc1NC(=O)CSc1nc3ccccc3[nH]1)oc1ccccc12,14*,-34,95*,32,80*,9
Cc1cc(S(=O)(=O)N2CCCC(N3CCOCC3)C2)c(C)cc1Cl (configuration not stated),1,-5,/,-2,2,-7
CC(C)CC(=O)NC(NC(=S)Nc1sc2c(c1C#N)CCCC2)C(Cl)(Cl)Cl (configuration not stated),-2,3,79*,8,80*,21
Cc1cc2cc(CN(Cc3ccco3)C(=O)NCc3ccccc3)c(=O)[nH]c2cc1C,0,-1,44,15,-9,-4
Cc1ccc2sc(-c3ccc(NC(=O)/C=C\C(=O)O)cc3)nc2c1,-10,/,-1,-18,/,/
Cc1ccccc1N1CCN(CC(=O)Nc2ccccc2C(=O)NC2CC2)CC1,4,-1,/,/,-10,-7
CC1CN(CCOc2ccc([N+](=O)[O-])cc2)CC(C)O1 (configuration not stated),0,23,14,-7,-10,-2
Cn1c(CC(=O)Nc2ccccc2C(F)(F)F)c(Sc2ccccc2)c2ccccc21,-2,-3,76*,27,-3,5
O=c1cc(N2CCCCC2)c(-c2ccccc2)nn1Cc1c(Cl)cccc1Cl,-1,6,5,42,104*,16
Cc1ccc(S(=O)(=O)NCc2ccc3c(c2)cc(C)n3C)cc1,-3,-1,39,64*,-7,4
O=c1c2c3c(sc2n(CCN2CCCC2)c(=O)n1Cc1ccco1)CCCCC3,0,12,31,57*,-17,/
CC(/C=C/c1ccc(N(C)C)cc1)=N/N=C1/NC(=O)CC(C(=O)Nc2ccc(Cl)cc2)S1 (configuration not stated),27*,17,71*,-7,37,-14
COc1ccc(O)c(C(=O)CC(=O)c2cccnc2)c1,0,/,/,/,/,/
Cc1cc(C)cc(-n2nnc(C(=O)NCc3ccc(Cl)cc3)c2N)c1,32*,-5,7,29,-2,-4
O=C(CCCc1nc(-c2ccccc2)no1)Nc1cccnc1,2,3,4,0,2,6
Nc1c(Cl)ncnc1N/N=C/c1ccncc1,0,4,-7,0,2,0
CSc1ccc(C(=O)NC2CCSc3ccccc32)cc1 (configuration not stated),0,3,/,3,-15,3
O=C(CN1C(=O)S/C(=C\C=C\c2ccccc2)C1=O)Nc1ccc(O)cc1,15*,15,91*,-15,79*,16
c1ccc(Nc2ccc(-n3ccnc3)nn2)cc1,-6,15,-17,-5,-13,-2
CN(CC(=O)NC(=O)NC1CCCCC1)CC(=O)Nc1ccc(OC(F)(F)F)cc1,-4,9,/,/,/,16
CC(=O)Nc1ccc(Nc2ncnc3c2cnn3-c2ccccc2)cc1,19*,15,0,3,-7,-5
COc1cccc(C(=O)COC(=O)C(C)N2C(=O)c3ccccc3C2=O)c1 (configuration not stated),14*,-5,5,-19,-2,-8
CCOc1ccc(-n2nnc3c(=O)n(CC(=O)N4CCCc5ccccc54)cnc32)cc1,15*,-4,8,6,-6,5
SMILES,NR3A LBD binder,PREPL inh,CHOP inh,T cruzi inh,CSC inhib,Beta cell apopt
CN(c1cccc(NC(=O)CN(c2ccc(C34CC5CC(CC(C5)C3)C4)cc2)S(C)(=O)=O)c1)S(C)(=O)=O,30*,2,26,65*,48,51
Cc1cc(Cl)c(S(=O)(=O)N2CCN(c3ccccc3)CC2)cc1OCC(N)=O,1,-57,11,-15,7,-1
Cc1ccc(S(=O)(=O)N2CC3CCCN3c3ccc(C(F)(F)F)cc32)cc1 (configuration not stated),-17,-2,55,18,47,14
CCOC(=O)c1ccc(Oc2cn[nH]c2-c2ccc(O)cc2O)cc1,29*,2,25,-2,14,8
Cc1ccc(CCNC(=O)C2CC(c3cc(C(F)(F)F)cc(C(F)(F)F)c3)=NO2)cc1 (configuration not stated),-4,0,76*,-20,-11,-2
c1cc2c(cc1C1=NNC(=NC3CC3)SC1)OCCO2,3,2,98*,0,28,35
COCCNc1nc2c(c(=O)n(C)c(=O)n2C)n1Cc1cccc(C(F)(F)F)c1,-2,21,54,18,/,87*
COc1ccccc1NC(=O)CC(=O)c1cccc([N+](=O)[O-])c1,6,-6,/,4,-10,-5
C=CCN1C(=O)C(Cc2ccc(C)cc2)S/C1=N/N=C/c1ccco1 (configuration not stated),0,-5,76*,9,1,-5
CC1=Nc2ccccc2/C1=C\c1nc(-c2ccccc2)oc1O,10*,25,29,7,6,0
CN(C)CCNC(=O)COc1ccc(C23CC4CC(CC(C4)C2)C3)cc1,-4,-25,41,68*,82*,13
CC(=O)SC1CC(=O)C=C2CCC3C4CCC(=O)OC4(C)CCC3C21C (configuration not stated),0,/,/,/,/,/
Cc1ccc(C(=O)OCC(=O)c2ccccc2)cc1,19*,-1,/,-7,11,-1
CCOc1cccc(C(=O)Nc2ccc3c(c2)OCCO3)c1,0,11,/,-11,9,0
COc1ccc(C(=O)/C(=C/O)N=Nc2ccc(F)cc2)cc1,9,6,53,4,53,/
CCN(CC(=O)Nc1c(F)cccc1F)C(=O)C1CCN(C(=O)Nc2ccccc2)CC1,0,12,/,/,/,3
CC(NC(=S)NC1CCCCC1)c1ccc(C(C)(C)C)cc1 (configuration not stated),4,11,/,42,45,99*
Cc1noc(C)c1C(=O)OCC(=O)NCc1ccccc1,0,/,/,/,/,/
COc1cc(-c2noc(C)c2C(=O)NCCCN2CCOCC2)cc(OC)c1OC,2,12,/,/,-7,-2
O=C(Nc1cc(Cl)ccc1O)c1snnc1-c1ccccc1,5,1,82*,4,47,37

# Assay outcomes: PubChem, several laboratories
